Legend:
[1] = system: MCF7; assay: Antiproliferative activity against human MCF7 cells after 48 hrs by sulforhodamine B assay; assay type: functional, cell-based; settings: MCF7, 48 h
Procedure, shortened: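 MCF-7 cells seeded at 5×10^4–10^5 cells/well, allowed to attach 24 h, then exposed to 0, 5, 12.5, 25 and 50 µg/mL for 48 h. Compounds were dissolved in DMSO and diluted with saline; controls got vehicle only; four wells per concentration. Cells fixed with cold 50% TCA, stained with 0.4% SRB, dye solubilised in 10 mM tris pH 10.5, OD read at 564 nm. Survival fraction = OD treated/OD control; IC50 taken from the survival-versus-concentration plot.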

[2] = system: MCF7; assay: Potency index, ratio of doxorubicin IC50 to compound IC50 for antiproliferative activity against human MCF7 cells; assay type: functional
[3] = system: MCF7; assay: Induction of apoptosis in human MCF7 cells assessed as early apoptotic cells at 7.1 uM after 24 hrs by Annexin V-FITC/propidium iodide staining based flow cytometry relative to control; assay type: functional
[4] = target: T1, Vascular endothelial growth factor receptor 2 (Homo sapiens, UniProt P35968); assay: Inhibition of human VEGFR2 after 2 hrs by ELISA
T1 sequence (P35968 whole entry): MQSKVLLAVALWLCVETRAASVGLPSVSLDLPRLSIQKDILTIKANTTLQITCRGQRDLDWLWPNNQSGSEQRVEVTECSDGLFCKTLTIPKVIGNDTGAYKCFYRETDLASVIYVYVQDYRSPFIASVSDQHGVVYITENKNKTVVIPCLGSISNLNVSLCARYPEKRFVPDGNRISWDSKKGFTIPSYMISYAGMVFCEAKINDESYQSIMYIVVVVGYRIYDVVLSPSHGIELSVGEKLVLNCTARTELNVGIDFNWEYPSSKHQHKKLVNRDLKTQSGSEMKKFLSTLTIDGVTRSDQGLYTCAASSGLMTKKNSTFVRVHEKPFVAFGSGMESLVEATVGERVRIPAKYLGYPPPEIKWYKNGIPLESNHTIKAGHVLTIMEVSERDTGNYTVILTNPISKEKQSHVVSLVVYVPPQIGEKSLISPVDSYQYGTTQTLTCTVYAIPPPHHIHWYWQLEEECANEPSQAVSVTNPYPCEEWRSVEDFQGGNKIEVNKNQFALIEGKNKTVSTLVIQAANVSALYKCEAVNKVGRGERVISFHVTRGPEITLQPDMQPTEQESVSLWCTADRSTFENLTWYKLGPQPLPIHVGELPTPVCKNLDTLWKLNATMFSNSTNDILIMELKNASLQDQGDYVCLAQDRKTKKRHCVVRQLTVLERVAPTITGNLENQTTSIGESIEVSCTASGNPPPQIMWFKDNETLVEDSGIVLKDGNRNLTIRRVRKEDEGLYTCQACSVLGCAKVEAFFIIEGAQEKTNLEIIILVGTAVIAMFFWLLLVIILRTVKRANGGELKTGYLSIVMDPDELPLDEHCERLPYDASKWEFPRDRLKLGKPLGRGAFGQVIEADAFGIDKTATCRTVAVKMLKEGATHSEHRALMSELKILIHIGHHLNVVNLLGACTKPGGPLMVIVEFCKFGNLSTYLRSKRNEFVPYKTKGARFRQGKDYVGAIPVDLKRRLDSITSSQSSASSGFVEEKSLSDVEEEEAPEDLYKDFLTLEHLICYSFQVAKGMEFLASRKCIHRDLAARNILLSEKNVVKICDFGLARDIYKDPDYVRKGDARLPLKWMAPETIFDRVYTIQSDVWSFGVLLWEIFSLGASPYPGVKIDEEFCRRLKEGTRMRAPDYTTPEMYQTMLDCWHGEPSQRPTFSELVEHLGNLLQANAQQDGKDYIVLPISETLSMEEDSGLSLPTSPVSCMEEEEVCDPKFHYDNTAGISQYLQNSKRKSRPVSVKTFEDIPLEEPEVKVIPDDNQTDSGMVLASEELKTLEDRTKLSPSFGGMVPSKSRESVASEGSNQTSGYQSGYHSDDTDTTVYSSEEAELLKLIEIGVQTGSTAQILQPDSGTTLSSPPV

[5] = system: MCF7; assay: Induction of apoptosis in human MCF7 cells assessed as Bcl2 expression levels at 7.1 uM after 24 hrs by SYBR Green dye-based RT-PCR analysis (reference value: 538306 IU/ml); assay type: functional
[6] = system: MCF7; assay: Cell cycle arrest in human MCF7 cells assessed as accumulation at S phase at 7.1 uM after 24 hrs by propidium iodide staining-based flow cytometry (reference value: 25.2%); assay type: functional
Procedure, shortened: (§1)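 MCF-7 cells treated 24 h with 7.10 µM. Cells washed with ice-cold PBS, fixed in ice-cold 70% ethanol, resuspended with 0.1 mg/mL RNase and stained with propidium iodide. DNA content read by FACSCalibur flow cytometry to give phase distribution (pre-G1/sub-G1, G1, S, G2/M).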

[7] = system: MCF7; assay: Cell cycle arrest in human MCF7 cells assessed as accumulation at G2/M phase at 7.1 uM after 24 hrs by propidium iodide staining-based flow cytometry (reference value: 7.2%); assay type: functional; procedure, shortened: as §1
[8] = system: MCF7; assay: Induction of apoptosis in human MCF7 cells assessed as p53 expression levels at 7.1 uM after 24 hrs by SYBR Green dye-based RT-PCR analysis (reference value: 244 IU/ml); assay type: functional
[9] = target: DNA topoisomerase 2-beta (Homo sapiens, UniProt Q02880); assay: Inhibition of human topoisomerase 2beta after 2 hrs at 37 degC by ELISA
Chain of DNA topoisomerase 2-beta (Q02880 whole entry): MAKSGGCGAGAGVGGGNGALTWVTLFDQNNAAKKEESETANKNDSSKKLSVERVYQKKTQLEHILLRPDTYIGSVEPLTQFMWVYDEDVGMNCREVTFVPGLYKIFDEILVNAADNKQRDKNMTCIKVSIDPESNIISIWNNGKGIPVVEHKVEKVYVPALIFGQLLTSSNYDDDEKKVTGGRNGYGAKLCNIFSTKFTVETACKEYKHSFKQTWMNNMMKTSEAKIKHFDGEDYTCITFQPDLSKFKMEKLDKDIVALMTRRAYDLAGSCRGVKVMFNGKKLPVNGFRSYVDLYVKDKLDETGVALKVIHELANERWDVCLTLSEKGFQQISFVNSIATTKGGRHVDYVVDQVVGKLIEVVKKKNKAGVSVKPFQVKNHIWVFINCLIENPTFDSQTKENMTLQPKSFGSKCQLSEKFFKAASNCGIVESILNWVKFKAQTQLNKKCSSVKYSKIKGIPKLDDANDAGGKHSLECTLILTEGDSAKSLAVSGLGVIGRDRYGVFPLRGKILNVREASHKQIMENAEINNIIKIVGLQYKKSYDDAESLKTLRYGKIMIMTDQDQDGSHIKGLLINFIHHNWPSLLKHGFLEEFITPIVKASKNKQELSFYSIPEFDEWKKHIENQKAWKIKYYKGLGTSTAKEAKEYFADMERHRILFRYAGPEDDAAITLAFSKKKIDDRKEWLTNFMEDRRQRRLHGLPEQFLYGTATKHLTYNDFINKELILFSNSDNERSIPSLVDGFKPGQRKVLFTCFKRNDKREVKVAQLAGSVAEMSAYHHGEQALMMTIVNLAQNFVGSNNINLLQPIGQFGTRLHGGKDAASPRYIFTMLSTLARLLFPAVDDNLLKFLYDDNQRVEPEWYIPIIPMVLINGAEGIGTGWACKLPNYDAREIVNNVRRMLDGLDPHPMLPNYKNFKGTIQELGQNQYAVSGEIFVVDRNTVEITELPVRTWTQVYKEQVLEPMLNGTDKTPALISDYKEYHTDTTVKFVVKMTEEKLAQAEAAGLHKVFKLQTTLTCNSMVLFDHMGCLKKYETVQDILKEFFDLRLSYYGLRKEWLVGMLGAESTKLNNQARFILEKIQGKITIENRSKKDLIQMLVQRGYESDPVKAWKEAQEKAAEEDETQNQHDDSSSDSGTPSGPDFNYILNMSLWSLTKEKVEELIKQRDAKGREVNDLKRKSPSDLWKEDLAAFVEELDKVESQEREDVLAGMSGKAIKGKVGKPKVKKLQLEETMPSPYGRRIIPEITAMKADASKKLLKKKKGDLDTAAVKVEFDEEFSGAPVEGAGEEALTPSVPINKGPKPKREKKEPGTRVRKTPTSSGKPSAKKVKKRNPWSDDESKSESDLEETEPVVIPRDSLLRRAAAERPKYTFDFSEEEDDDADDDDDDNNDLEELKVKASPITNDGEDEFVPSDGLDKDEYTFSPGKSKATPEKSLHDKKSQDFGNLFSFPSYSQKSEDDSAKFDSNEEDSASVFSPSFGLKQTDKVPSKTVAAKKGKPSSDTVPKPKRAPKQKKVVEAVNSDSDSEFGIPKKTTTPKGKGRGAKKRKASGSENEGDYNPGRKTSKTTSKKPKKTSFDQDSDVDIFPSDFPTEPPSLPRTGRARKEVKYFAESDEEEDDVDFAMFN
Procedure, shortened: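 Sandwich ELISA: standard or sample incubated 2 h at 37°C, then biotin-antibody 1 h at 37°C, then HRP-avidin 1 h at 37°C, then TMB 15–30 min at 37°C in the dark. OD read at 450 nm.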

[10] = system: MCF7; assay: Induction of apoptosis in human MCF7 cells assessed as late apoptotic cells at 7.1 uM after 24 hrs by Annexin V-FITC/propidium iodide staining based flow cytometry (reference value: 0.3%); assay type: functional
[11] = target: T1, Vascular endothelial growth factor receptor 2; assay: Potency index, ratio of sorafenib IC50 to compound IC50 for inhibition of human VEGFR2
[12] = system: MCF7; assay: Induction of apoptosis in human MCF7 cells assessed as viable cells at 7.1 uM after 24 hrs by Annexin V-FITC/propidium iodide staining based flow cytometry (reference value: 99.9%); assay type: functional
[13] = system: MCF7; assay: Cell cycle arrest in human MCF7 cells assessed as accumulation at G1 phase at 7.1 uM after 24 hrs by propidium iodide staining-based flow cytometry (reference value: 66.4%); assay type: functional; procedure, shortened: as §1
[14] = system: MCF7; assay: Induction of apoptosis in human MCF7 cells assessed as active caspase3 expression levels at 7.1 uM after 24 hrs by SYBR Green dye-based RT-PCR analysis (reference value: 75 IU/ml); assay type: functional
[15] = system: MCF7; assay: Cell cycle arrest in human MCF7 cells assessed as accumulation at subG1 phase at 7.1 uM after 24 hrs by propidium iodide staining-based flow cytometry (reference value: 1.2%); assay type: functional; procedure, shortened: as §1
[16] = system: MCF7; assay: Induction of apoptosis in human MCF7 cells assessed as BAX expression levels at 7.1 uM after 24 hrs by SYBR Green dye-based RT-PCR analysis (reference value: 196 IU/ml); assay type: functional
[17] = system: MCF7; assay: Induction of apoptosis in human MCF7 cells assessed as necrotic cells at 7.1 uM after 24 hrs by Annexin V-FITC/propidium iodide staining based flow cytometry (reference value: 0.1%); assay type: functional
[18] = system: MCF7; assay: Cell cycle arrest in human MCF7 cells assessed as increase in accumulation at pre-G1 phase at 7.1 uM after 24 hrs by propidium iodide staining-based flow cytometry relative to control; assay type: functional; procedure, shortened: as §1
[19] = system: MCF7; assay: Cell cycle arrest in human MCF7 cells assessed as increase in accumulation at G2/M phase at 7.1 uM after 24 hrs by propidium iodide staining-based flow cytometry relative to control; assay type: functional; procedure, shortened: as §1
[20] = system: MCF7; assay: Induction of apoptosis in human MCF7 cells assessed as early apoptotic cells at 7.1 uM after 24 hrs by Annexin V-FITC/propidium iodide staining based flow cytometry (reference value: 0.7%); assay type: functional

## Cc1cccc(NC(=S)Nc2nnc3c4c5c(sc4ncn23)CCCC5)c1
[1]
  IC50: 99.9 µM

## O=C(Nc1ccc(Nc2ncnc3sc4c(c23)CCCC4)cc1)Nc1c(Cl)cccc1Cl
[1]
  IC50: 103 µM

## Cc1cccc(NC(=S)Nc2ccc(Nc3ncnc4sc5c(c34)CCCC5)cc2)c1
[1]
  IC50: 38.8 µM

## Cc1cccc(Cl)c1-n1c(-c2ccc(Br)cc2)co/c1=N\c1ccc(Nc2ncnc3sc4c(c23)CCCC4)cc1
[1]
  IC50: 235 µM

## O=C(Nc1ccc(Nc2ncnc3sc4c(c23)CCCC4)cc1)Nc1cccc(C(F)(F)F)c1
[1]
  IC50: 51.7 µM

## O=C(NNc1ncnc2sc3c(c12)CCCC3)Nc1ccc(Cl)c(C(F)(F)F)c1
[1]
  IC50: 53.4 µM

## O=C(NNc1ncnc2sc3c(c12)CCCC3)Nc1cccc(C(F)(F)F)c1
[1]
  IC50: 22.7 µM

## Cc1cccc(Cl)c1NC(=O)Nc1nnc2c3c4c(sc3ncn12)CCCC4
[1]
  IC50: 29.1 µM

## Cc1cccc(Cl)c1NC(=O)NNc1ncnc2sc3c(c12)CCCC3
[1]
  IC50: 90.2 µM

## S=C(Nc1ccc(Cl)cc1)Nc1ccc(Nc2ncnc3sc4c(c23)CCCC4)cc1
[1]
  IC50: 51.5 µM

## O=C(NNc1ncnc2sc3c(c12)CCCC3)Nc1c(Cl)cccc1Cl
[1]
  IC50: 88.9 µM

## COc1ccc(NC(=S)Nc2ccc(Nc3ncnc4sc5c(c34)CCCC5)cc2)cc1
[1]
  IC50: 79.1 µM

## O=C(NNc1ncnc2sc3c(c12)CCCC3)Nc1cc(C(F)(F)F)ccc1F
[1]
  IC50: 28.2 µM

## Cc1cccc(Cl)c1NC(=O)Nc1ccc(Nc2ncnc3sc4c(c23)CCCC4)cc1
[1]
  IC50: 53.9 µM

## Cc1ccc(NC(=S)Nc2ccc(Nc3ncnc4sc5c(c34)CCCC5)cc2)cc1
[1]
  IC50: 56.1 µM

## O=C(Nc1ccc(Nc2ncnc3sc4c(c23)CCCC4)cc1)Nc1cc(C(F)(F)F)ccc1F
[2]
  Ratio IC50: 1.03 - 1.5
[1]
  IC50: 10.3 µM

## O=C(Nc1cccc(C(F)(F)F)c1)Nc1nnc2c3c4c(sc3ncn12)CCCC4
[1]
  IC50: 68.5 µM

## O=C(Nc1ccc(Nc2ncnc3sc4c(c23)CCCC4)cc1)Nc1ccc(Cl)c(C(F)(F)F)c1
[3]
  fold change (FC): 30
[4]
  IC50: 0.2 µM
[5]
  Activity: 131 IU/ml
[6]
  Activity: 29.2%
[7]
  Activity: 16.3%
[8]
  Activity: 77214 IU/ml
[9]
  IC50: 9.29 µM
[10]
  Activity: 7%
[11]
  Ratio IC50: 2.1
[12]
  Activity: 69%
[13]
  Activity: 36.3%
[14]
  Activity: 64223 IU/ml
[15]
  Activity: 18.2%
[16]
  Activity: 389968 IU/ml
[17]
  Activity: 3%
[18]
  fold change (FC): 15.1
[19]
  fold change (FC): 2.2
[2]
  Ratio IC50: 1.03 - 1.5
[20]
  Activity: 21%
[1]
  IC50: 7.1 µM

## S=C(Nc1ccc(Br)cc1)Nc1ccc(Nc2ncnc3sc4c(c23)CCCC4)cc1
[2]
  Ratio IC50: 1.03 - 1.5
[1]
  IC50: 9.55 µM

## S=C(Nc1ccccc1)Nc1nnc2c3c4c(sc3ncn12)CCCC4
[1]
  IC50: 80.9 µM

## O=C(Nc1cc(C(F)(F)F)ccc1F)Nc1nnc2c3c4c(sc3ncn12)CCCC4
[1]
  IC50: 71.9 µM

## Brc1ccc(-c2cs/c(=N\c3ccc(Nc4ncnc5sc6c(c45)CCCC6)cc3)n2-c2ccccc2)cc1
[1]
  IC50: 37.3 µM

## S=C(Nc1ccccc1)Nc1ccc(Nc2ncnc3sc4c(c23)CCCC4)cc1
[1]
  IC50: 48.2 µM

## COc1cccc2c1C(=O)c1c(O)c3c(c(O)c1C2=O)C[C@@](O)(C(=O)CO)C[C@@H]3O[C@H]1C[C@H](N)[C@H](O)[C@H](C)O1 [DOXORUBICIN]
[5]
  Activity: 8 IU/ml
[8]
  Activity: 1271.6 IU/ml
[9]
  IC50: 3.5 µM
[14]
  Activity: 363940 IU/ml
[16]
  Activity: 1824021 IU/ml
[1]
  IC50: 10.6 µM

## Cc1cccc(Cl)c1NC(=S)Nc1ccc(Nc2ncnc3sc4c(c23)CCCC4)cc1
[1]
  IC50: 52.1 µM
